Measurements from ChEMBL document CHEMBL3108700, “Designing anti-inflammatory drugs from parasitic worms: a synthetic small molecule analogue of the Acanthocheilonema viteae product ES-62 prevents development of collagen-induced arthritis” (J Med Chem, 2013).
Activity calls are given as the source filed them. No rule for the calls is given here.

Key:
[1] = target: T1, Toll-like receptor 4 (Mus musculus) (UniProt Q9QUK6); experiment: Inhibition of TLR4 in BALB/c mouse BMDM assessed as downregulation of LPS-stimulated IL-12p40 level at 5 ug/ml preincubated for 18 hrs followed by LPS challenge measured after 24 hrs by ELISA relative to control
T1 sequence (whole entry): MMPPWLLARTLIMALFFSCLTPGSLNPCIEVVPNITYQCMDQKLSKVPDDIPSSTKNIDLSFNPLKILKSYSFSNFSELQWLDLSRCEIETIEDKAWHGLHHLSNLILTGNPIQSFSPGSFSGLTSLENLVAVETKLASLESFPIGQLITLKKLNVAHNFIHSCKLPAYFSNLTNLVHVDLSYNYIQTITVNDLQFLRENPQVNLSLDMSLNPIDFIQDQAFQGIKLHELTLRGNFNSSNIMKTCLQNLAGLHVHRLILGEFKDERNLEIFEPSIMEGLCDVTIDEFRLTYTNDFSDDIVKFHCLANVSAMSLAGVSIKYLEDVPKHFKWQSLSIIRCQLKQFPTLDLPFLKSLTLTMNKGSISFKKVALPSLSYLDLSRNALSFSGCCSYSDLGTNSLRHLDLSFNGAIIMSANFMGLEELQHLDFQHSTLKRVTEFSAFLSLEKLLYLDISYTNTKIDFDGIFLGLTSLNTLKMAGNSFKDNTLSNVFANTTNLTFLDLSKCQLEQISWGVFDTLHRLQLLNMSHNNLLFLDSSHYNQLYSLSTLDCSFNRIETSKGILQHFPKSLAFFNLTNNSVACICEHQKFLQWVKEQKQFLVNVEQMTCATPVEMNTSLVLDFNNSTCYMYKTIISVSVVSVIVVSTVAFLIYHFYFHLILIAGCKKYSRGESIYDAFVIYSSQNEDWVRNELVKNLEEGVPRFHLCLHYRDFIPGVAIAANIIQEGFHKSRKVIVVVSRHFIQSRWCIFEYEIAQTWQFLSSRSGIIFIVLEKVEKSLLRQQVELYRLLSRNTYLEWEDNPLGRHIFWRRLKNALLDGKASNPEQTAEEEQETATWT
In short: (§1)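 BALB/c male bone marrow macrophages were differentiated 7 days with L929 supernatant (≥99% CD11b+/F4/80+). Cells were plated at 2 × 10^5/well in triplicate, rested overnight, and given compounds at 5 μg/mL for 18 h. They were then stimulated with 100 ng/mL S. minnesota LPS, 10 ng/mL Pam3CSK4 (BLP) or 0.01 μM CpG for 24 h. Supernatant IL-12p40 and IL-6 were measured by ELISA (sensitivity 16 pg/mL).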

TLR2/TLR6 (Mus musculus) [2] = target: T2, TLR2/TLR6 (Mus musculus) (UniProt Q9QUN7+Q9EPW9); experiment: Inhibition of TLR2/6 in BALB/c mouse BMDM assessed as downregulation of BLP-stimulated IL-12p40 level at 5 ug/ml preincubated for 18 hrs followed by BLP challenge measured after 24 hrs by ELISA relative to control; type: protein-complex assay; in short: as §1
[3] = target: T1, Toll-like receptor 4 (Mus musculus); experiment: Inhibition of TLR4 in BALB/c mouse BMDM assessed as downregulation of LPS-stimulated IL-6 level at 5 ug/ml preincubated for 18 hrs followed by LPS challenge measured after 24 hrs by ELISA relative to control; in short: as §1
[4] = target: T3, Toll-like receptor 9 (Mus musculus) (UniProt Q9EQU3); experiment: Inhibition of TLR9 in BALB/c mouse BMDM assessed as downregulation of CpG-stimulated IL-6 level at 5 ug/ml preincubated for 18 hrs followed by CpG challenge measured after 24 hrs by ELISA relative to control; in short: as §1
T3 sequence (whole entry): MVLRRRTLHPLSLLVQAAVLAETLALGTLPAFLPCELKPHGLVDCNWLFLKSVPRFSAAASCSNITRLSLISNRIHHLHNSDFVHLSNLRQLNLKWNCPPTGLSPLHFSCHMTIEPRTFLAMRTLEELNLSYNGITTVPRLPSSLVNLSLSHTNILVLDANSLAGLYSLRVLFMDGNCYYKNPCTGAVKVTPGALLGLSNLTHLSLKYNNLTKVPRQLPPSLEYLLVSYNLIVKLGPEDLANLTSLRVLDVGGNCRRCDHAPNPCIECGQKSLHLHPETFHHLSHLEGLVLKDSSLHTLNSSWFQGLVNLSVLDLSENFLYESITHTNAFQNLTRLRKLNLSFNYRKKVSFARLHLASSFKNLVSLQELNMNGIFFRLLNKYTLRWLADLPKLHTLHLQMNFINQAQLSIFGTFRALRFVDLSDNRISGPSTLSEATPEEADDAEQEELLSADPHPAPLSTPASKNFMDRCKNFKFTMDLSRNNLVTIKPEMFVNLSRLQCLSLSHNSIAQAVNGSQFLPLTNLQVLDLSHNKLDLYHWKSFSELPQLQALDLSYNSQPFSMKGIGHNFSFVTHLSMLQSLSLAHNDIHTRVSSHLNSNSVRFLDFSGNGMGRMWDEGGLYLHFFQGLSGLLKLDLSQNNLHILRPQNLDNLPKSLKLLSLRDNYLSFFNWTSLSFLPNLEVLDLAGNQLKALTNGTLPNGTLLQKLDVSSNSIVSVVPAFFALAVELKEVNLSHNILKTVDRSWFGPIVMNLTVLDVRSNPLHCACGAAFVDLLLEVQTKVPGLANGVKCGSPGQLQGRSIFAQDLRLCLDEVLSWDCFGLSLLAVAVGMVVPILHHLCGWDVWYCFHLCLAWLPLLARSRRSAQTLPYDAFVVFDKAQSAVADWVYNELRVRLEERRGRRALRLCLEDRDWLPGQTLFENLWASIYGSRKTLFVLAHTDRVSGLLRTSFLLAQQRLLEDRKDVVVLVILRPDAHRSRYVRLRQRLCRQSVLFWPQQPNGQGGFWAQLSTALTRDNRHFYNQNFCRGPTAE

TLR2/TLR6 (Mus musculus) [5] = target: T2, TLR2/TLR6 (Mus musculus); experiment: Inhibition of TLR2/6 in BALB/c mouse BMDM assessed as downregulation of BLP-stimulated IL-6 level at 5 ug/ml preincubated for 18 hrs followed by BLP challenge measured after 24 hrs by ELISA relative to control; type: protein-complex assay; in short: as §1
[6] = target: T3, Toll-like receptor 9 (Mus musculus); experiment: Inhibition of TLR9 in BALB/c mouse BMDM assessed as downregulation of CpG-stimulated IL-12p40 level at 5 ug/ml preincubated for 18 hrs followed by CpG challenge measured after 24 hrs by ELISA relative to control; in short: as §1

Compound	inhibition [1]	inhibition (TLR2/TLR6 (Mus musculus) [2])	inhibition [3]	inhibition [4]	inhibition (TLR2/TLR6 (Mus musculus) [5])	inhibition [6]
CN(C)CCCOP(=O)(O)Oc1ccc(NC(=O)OC(C)(C)C)cc1	inactive	inactive	inactive	inactive	inactive	inactive
O=S(=O)(Cc1ccccc1)NCCN1CCCC1	inactive	inactive	inactive	inactive	inactive	inactive
Cc1ccc(CS(=O)(=O)CCCN(C)C)cc1	inactive	inactive	inactive	inactive	inactive	inactive
O=C(Cc1ccccc1)NCCN1CCCC1	Active	inactive	Active	Active	Active	Active
CN(C)CCN(C)CCS(=O)(=O)Nc1ccc(F)cc1	Active	inactive	inactive	inactive	inactive	inactive
CC(C)(C)NCCS(=O)(=O)c1ccccc1	inactive	Active	inactive	inactive	inactive	inactive
Cc1ccc(CS(=O)(=O)CCCN2CCOCC2)cc1	inactive	inactive	inactive	inactive	inactive	inactive
Cc1ccc(CP(=O)(O)OCCCN(C)C)cc1	inactive	inactive	inactive	inactive	inactive	inactive
Cc1ccc(CS(=O)(=O)CC[N+](C)(C)C)cc1	Active	Active	inactive	Active	inactive	Active
COc1cccc(C(=O)NCCN(C)C)c1	Active	Active	inactive	Active	inactive	inactive
Cc1ccc(CP(=O)(O)OCCN(C)C)cc1	inactive	inactive	inactive	inactive	inactive	inactive
O=S(=O)(CCCN1CCOCC1)Cc1ccc(Br)cc1	inactive	inactive	inactive	inactive	Active	inactive
Cc1ccc(CS(=O)(=O)NCCN2CCOCC2)cc1	inactive	inactive	inactive	inactive	inactive	inactive
CN(C)CCN(C)CCS(=O)(=O)Nc1ccccc1	Active	inactive	inactive	inactive	inactive	inactive
O=S(=O)(CCN1CCOCC1)Cc1ccc(F)cc1	inactive	inactive	Active	inactive	inactive	inactive
O=S(=O)(Cc1ccc(Br)cc1)NCCN1CCCC1	inactive	inactive	inactive	inactive	inactive	inactive
Cc1ccc(CS(=O)(=O)NCCN(C)C)cc1	inactive	inactive	inactive	inactive	inactive	inactive
Cc1ccc(CS(=O)(=O)CCC[N+](C)(C)C)cc1	inactive	inactive	inactive	inactive	inactive	inactive
CN(C)CCCNS(=O)(=O)Cc1ccccc1	inactive	inactive	inactive	inactive	inactive	inactive
C[N+](C)(C)CCCS(=O)(=O)Cc1ccc(Br)cc1	inactive	inactive	Active	inactive	Active	inactive
CN(C)CCN(C)CCS(=O)(=O)Cc1ccc(F)cc1	inactive	Active	inactive	inactive	inactive	inactive
Cc1ccc(CNS(=O)(=O)CCN2CCOCC2)cc1	inactive	inactive	inactive	inactive	inactive	inactive
CN(C)CCNS(=O)(=O)Cc1ccc(Br)cc1	inactive	inactive	inactive	inactive	inactive	inactive
CN(C)CCS(=O)(=O)Nc1ccc(F)cc1	Active	inactive	inactive	inactive	inactive	inactive
